Source: PubChem (several laboratories)
Compounds with a hit are over-represented: about 2.6% of the library has one in this group of screens.
CHT allo act = allosteric activators of human choline transporter CHT. B-score at 10 µM. CHT-expressing cells, membrane potential dye, choline EC20; stronger effect = higher value; LV-AA mutant CHT in HEK293 cells. Q9GZV3. 310,000 compounds, 0.49% hits;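 active = initial fluorescence not abnormally high and integrated response B-score, plate-corrected, over 3 SD above library mean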
CHT block = inhibits the human high affinity choline transporter | CHT-expressing cells, membrane potential dye, choline response; stronger effect = lower value | 310,000 compounds, 0.86% hits | B-score at 10 µM;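 active = B-score over 3 SD under the library average, and starting fluorescence ratio not unusually high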;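 also: choline stimulus applied at its EC90 after an EC20 pre-addition; B-score computed on integrated fluorescence ratio after choline addition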
Rad51 HR inh = Rad51 (human) homologous recombination inhibition; Q06609; inhibition, % at 10 µM; 200,000 compounds, 0.085% hits; hRad51 DNA strand exchange, fluorescence dequenching;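 active = inhibition above 40% at the single screening dose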
Target sequence (Q06609 whole entry, looked up): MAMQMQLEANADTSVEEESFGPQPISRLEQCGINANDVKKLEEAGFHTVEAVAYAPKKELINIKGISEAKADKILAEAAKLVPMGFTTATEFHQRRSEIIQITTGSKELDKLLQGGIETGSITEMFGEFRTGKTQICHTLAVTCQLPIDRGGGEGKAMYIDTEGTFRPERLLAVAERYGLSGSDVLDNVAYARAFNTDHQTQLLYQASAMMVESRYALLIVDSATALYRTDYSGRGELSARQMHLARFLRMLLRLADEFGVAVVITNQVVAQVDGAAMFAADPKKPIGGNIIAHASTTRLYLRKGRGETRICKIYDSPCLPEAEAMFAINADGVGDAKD
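Read-out basis: percent inhibition relative to plate controls and blanks / Assay system: human Rad51 nucleoprotein filaments preassembled on unlabelled ssDNA / Timing: filaments 15 min 37 °C, then compound 30 min / Control set: per-plate controls and blanks / Technique: fluorescence dequenching at 485/520 nm / Compound: 10 µM final, single point / Also added: Fluorescein- and BHQ1-tagged 47-mer duplex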
Cl transport mod = modulators of human KCC2 chloride dependent transport; B-score of Tl+ flux slope (higher = more flux/activation; lower = inhibition) at 10 µM; Q9H2X9; 190,000 compounds, 2.2% hits; KCC2 cells, thallium flux FluoZin-2 fluorescence; AID 1456;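 active = thallium flux slope and its plate-corrected score both differing from the plate sample mean at a set confidence after two filtering rounds, in either direction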;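 also: slope of fluorescence scaled to starting intensity during 10 to 20 s after thallium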
CHT activ conf = confirmation of human choline transporter (CHT) activators. shares compounds with CHT allo act. CHT-expressing cells, membrane potential dye fluorescence (FDSS); % of choline EC20–EC90 response window; HEK293 expressing CHT LV-AA mutant; choline added at its EC20. activation, % at 10 µM. 2,500 compounds, 91% hits. AID 504833;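 active = primary screen active, with duplicate mean activation above negative control mean plus 3 SD, cut at about 11% in these data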
HEK293 MP dye = CHT activator counter-screen hit in parental HEK293 cells | ratio readout change at 10 µM, hits read low | shares compounds with CHT allo act | AID 623908 | 2,500 compounds, 62% hits | membrane potential dye fluorescence (FDSS); measured after EC20 choline addition;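 active = duplicate-averaged ratio beyond 3 SD from buffer wells, up or down, though filed actives are nearly all decreases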
Large screens that a line does not name were inactive (follow-up assays come after a bar, where shown); ! = not active in a repeat.

c1ncn(C23CC4CC(CC(C4)C2)C3)n1	none (no result: Rad51 HR inh)
O=[N+]([O-])c1ccc(NC(=S)N2CCc3ccccc32)cc1	none (no result: Rad51 HR inh, Cl transport mod)
CCOc1nc(-c2ccccc2O)nc2ccccc12	none
COC(=O)c1sccc1NC(=O)CC1C(=O)NCCN1C(=O)c1c(F)cccc1Cl (stereo unspecified)	none
CCOc1nc(N=C(N)N)nc2c(C)cccc12	CHT allo act 6.6 (no result: Rad51 HR inh) | CHT activ conf 54 | HEK293 MP dye -60
CCN1/C(=C/c2ccc3cccc(C)c3[n+]2CC)Sc2ccccc21	none (no result: Cl transport mod) | CHT activ conf 12 | HEK293 MP dye inactive
N#CCCn1cc(C(=O)Nc2ccc(C(=O)O)cc2)c(-c2cccc(Br)c2)n1	none (no result: Rad51 HR inh, Cl transport mod)
COc1ccc(C=O)cc1OC1C=CCCC1 (stereo unspecified)	none (no result: Rad51 HR inh, Cl transport mod)
COc1ccc(N2CCN(CC(=O)Nc3nnc(-c4ccccc4)s3)CC2)cc1	none
CCOc1ccccc1CN1CCCC(C(=O)Nc2cccc(-n3cccn3)c2)C1 (stereo unspecified)	none (no result: Rad51 HR inh, Cl transport mod)
Cc1ccc(NC(=Nc2ccc(Br)cc2)N2CCOCC2)cc1C	none (no result: Rad51 HR inh, Cl transport mod)
COc1ccc(-c2csc(N(CCCN(C)C)C(=O)c3cccs3)n2)cc1	none | CHT activ conf 36 | HEK293 MP dye -43
Cc1c(Br)c([N+](=O)[O-])nn1CC(=O)Nc1cccc2nonc12	none
O=C(N/N=C/c1cc(Cl)ccc1O)c1ccccc1Br	none (no result: Rad51 HR inh)
Cc1cc(NCCCn2ccnc2)n2nc(C)c(-c3ccccc3)c2n1	CHT allo act 8.5 | CHT activ conf 47 | HEK293 MP dye -57
O=C(c1cc(-c2cccnc2)nc2ccc(Br)cc12)N1CCC2(CC1)OCCO2	none (no result: CHT allo act, CHT block, Rad51 HR inh)
COc1cccc(N2CCN(C(=O)c3ccc(CS(=O)c4ccc(C)cc4)o3)CC2)c1 (stereo unspecified)	CHT allo act 8.1 (no result: Rad51 HR inh, Cl transport mod) | CHT activ conf 21 | HEK293 MP dye inactive
COc1cc(OC)cc(C2=NCCN2)c1	none | CHT activ conf 35 | HEK293 MP dye -43
Cc1cc(C)c(S(=O)(=O)Nc2ccc(N(C)C)cc2)c(C)c1-n1cnnn1	none (no result: Rad51 HR inh, Cl transport mod)
CCN1CCN(c2cc(C)c3cc(NC(=S)N4CCN(c5ccc(F)cc5)CC4)ccc3n2)CC1	none
CCCCOC(=O)CSc1nc(N)c(C#N)c(-c2ccc(OCC)cc2)c1C#N	none
Cc1ccn2c(c1)nc(=O)c1cc(S(=O)(=O)N3CCOCC3)ccc12	none (no result: Rad51 HR inh, Cl transport mod)
Cc1ccc(C(=O)Nc2nn(C)c3cccc(F)c23)cc1	none
Cc1ccc(-c2nc3ncccn3c2NC2CCCCC2)o1	none | CHT activ conf 36 | HEK293 MP dye inactive
O=C(Nc1nncs1)c1cc(S(=O)(=O)N2CCOCC2)ccc1Cl	none (no result: Rad51 HR inh, Cl transport mod)
c1ccc(CN2CCN(CCN3CCn4c3nc3ccccc34)CC2)cc1	none | CHT activ conf 27 | HEK293 MP dye inactive
CN1CCN(CC(=O)c2cc(C(C)(C)C)c(O)c(C(C)(C)C)c2)CC1	none (no result: Rad51 HR inh, Cl transport mod)
CCN1CCN(C(=O)c2cc(-c3cccnc3)nc3ccc(Br)cc23)CC1	CHT allo act 6.6 (no result: Cl transport mod) | CHT activ conf 54 | HEK293 MP dye -44
Cc1ccc(N2C(=O)N(CC(=O)Nc3ccc(C)cc3C)C(=O)C2C)cc1 (stereo unspecified)	none
COC(=O)c1ccc(Cn2cc([N+](=O)[O-])cn2)cc1	none
CC[N+](CC)(CC)CCOc1cccc(OCC[N+](CC)(CC)CC)c1OCC[N+](CC)(CC)CC	CHT allo act 11 (no result: Rad51 HR inh, Cl transport mod) | CHT activ conf 72 | HEK293 MP dye -93
COc1ccc(C(=O)c2c3ccc(C(F)(F)F)cc3[n+]([O-])n2CCCC(N)=O)cc1	none (no result: Rad51 HR inh, Cl transport mod)
COc1ccc(-c2nc3cnccn3c2Nc2ccc(C)cc2)cc1	none | CHT activ conf 36 | HEK293 MP dye -28
CCN1CCN(c2nc3c(c(=O)[nH]c(=O)n3C)n2CCCSc2ncccn2)CC1	CHT allo act 7.5 | CHT activ conf 50 | HEK293 MP dye -55
CC(=O)OCCCn1c(C)[n+](C)c2cc(Cl)c(Cl)cc21	CHT allo act 9.7 | CHT activ conf 67 | HEK293 MP dye -62
O=C(c1cccc(Cl)c1)N1CCC(=O)N(C(COCc2ccccc2)Cc2ccccc2)CC1 (stereo unspecified)	CHT allo act 6.3 | CHT activ conf 29 | HEK293 MP dye inactive
COc1ccc(CCNC(=O)CN2C(=O)C3(OCCCO3)c3ccccc32)cc1OC	none (no result: Rad51 HR inh)
COc1ccc(N(C)C(=O)Cn2c(=O)oc3ccccc32)c(OC)c1	none (no result: Rad51 HR inh, Cl transport mod)
COc1ccc(N2CCOCC2)c(NC(=O)c2cccnc2)c1	none (no result: Rad51 HR inh, Cl transport mod)
O=C(NNC(=S)Nc1ccccc1)c1cc(-c2cccnc2)nc2ccccc12	none
CCCCN(C)C(=O)Cc1c(OC)ccc2cc(Br)ccc12	CHT allo act 6.7 (no result: Rad51 HR inh) | CHT activ conf inactive | HEK293 MP dye inactive
Cc1c(C)n(CCN(C)C)c2ncnc(NCc3ccccc3)c12	none (no result: Rad51 HR inh, Cl transport mod) | CHT activ conf 46 | HEK293 MP dye -48
Nc1cc2nc3ccccc3oc-2cc1=O	CHT allo act 6.8 | CHT activ conf 13 | HEK293 MP dye -38
Oc1ccc(-c2cn3ccccc3n2)cc1O	none (no result: Rad51 HR inh, Cl transport mod) | CHT activ conf 37 | HEK293 MP dye -42
COC(=O)CCCC1=CC2=C(c3ccccc3)C(=O)C(C)(OC(=O)C3CCCC3)C(=O)C2=CN1Cc1ccco1 (stereo unspecified)	CHT allo act 9.1 | CHT activ conf 47 | HEK293 MP dye inactive
CCCCN(CCCC)CC(O)CN(c1cc([N+](=O)[O-])ccc1OC)S(=O)(=O)c1ccccc1 (stereo unspecified)	CHT allo act 11 | CHT activ conf 53 | HEK293 MP dye -45
O=S1(=O)N(Cc2ccccc2F)CCCN1Cc1c(F)cccc1Cl	none (no result: Rad51 HR inh, Cl transport mod)
COc1ccccc1NS(=O)(=O)c1ccc(-c2cnc(C3CC3)o2)cc1	none (no result: Rad51 HR inh, Cl transport mod) | CHT activ conf 24 | HEK293 MP dye inactive
CCOC(=O)c1c(CN2CCOCC2)n(C)c2cc(Br)c(O)c(CN(C)C)c12	CHT allo act 7.4! | CHT activ conf 45 | HEK293 MP dye -33
CCCN1C2=NCCN2c2cc(C)c(C)cc21	CHT allo act 8.3 | CHT activ conf 42 | HEK293 MP dye -46
Cc1cc(C)n2c(Nc3ccc4c(c3)OCCO4)c(-c3ccc(C)o3)nc2n1	CHT allo act 9.7 | CHT activ conf 83 | HEK293 MP dye -50
CC(CN1C(C)CCCC1C)OC(=O)c1ccc(Cl)cc1 (stereo unspecified)	none
